Activation (% of control) data for 62 compounds are collected here from PubChem BioAssay AID871 (The Scripps Research Institute Molecular Screening Center, 2007).

Molecules are shown by their SMILES. About 1,800 (0.95%) of roughly 190,000 compounds were called active.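 Rule for the calls: active = activation above the screen-wide mean of compound activation plus 3 SD (cut at about 130% in these data); inactive = the rest.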 For the sample, actives were picked, then their nearest neighbours and some compounds at random.

The nature of the assay: IL-6 driven STAT3 reporter potentiators, primary screen, U3A cells, luciferase, luminescence, MLSCN library (AID 871).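 Note: 0% = background luminescence of wells with medium and substrate only.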 The settings on record: IL-6 STAT3-luciferase reporter, at 5.6 µM, active compounds read high, 100% = signal with IL-6 EC80 alone. The procedure, abridged:
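Detection: reporter luminescence signal / Assay system: STAT1-lacking human U3A cells, STAT3 luciferase reporter / Incubation: compound pre-incubation 1 h before IL-6, then 6 h stimulation at 37 °C / Control set: IL-6-only high control / Read-out: % activation relative to IL-6 control / Probe or stimulus: Interleukin-6, 33 ng/mL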
On the technique in general: In a reporter assay the amount or activity of a reporter protein is the signal.
With `Cc1cccc(C(=O)N2CCc3c([nH]c4ccccc34)C2CC(C)C)n1` (configuration not stated), the activation (% of control) is 145% (active). In the case of `NC(=O)c1ccc(NC(=O)COC(=O)C(Cc2ccccc2)NC(=O)c2ccccc2)cc1` (configuration not stated) it was 92.8% (inactive); in that of `Cc1ccc(OCC(=O)N/N=C/c2ccncc2)cc1`, 95.8% (inactive); in that of `COc1cccc2c1CCC(NC(C)=O)C2=O` (configuration not stated), 104% (inactive). Consider `CCOP(=O)(OCC)C(Nc1ccc([N+](=O)[O-])cc1)c1ccc(Cl)cc1` (configuration not stated), for which the activation (% of control) is 109% (inactive). The same measure for `Cn1nnnc1NCc1ccc(Cl)c(Cl)c1`: 101% (inactive); for `O=C(N/N=C1\CCSC1)c1cc(Cl)ccc1O`: 100% (inactive); for `Fc1ccc2nc(-c3ccccc3)nc(SCc3nnc(-c4ccccc4)o3)c2c1`: 141% (active).

For `CSCCC(NC(=O)c1ccco1)C(=O)OCC(=O)Nc1ncc(Cl)c(C)c1Cl` (configuration not stated), the activation (% of control) is 145% (active).

`CCOC(=O)c1c(-c2cccc(C)c2)csc1NC(=O)c1c(-c2ccccc2)noc1C`: the activation (% of control) is 137% (active). Turning to `O=C(O)/C(=C/c1cccnc1)NC(=O)c1ccccc1`, the activation (% of control) was 107% (inactive). As to `CC(=O)NC1(c2ccc(F)cc2)CCN(C(=O)c2c(F)cccc2F)CC1`, the activation (% of control) is 104% (inactive).

As to `Cc1ccc(NC(=O)CN2CCc3ccccc3C2)cc1`, the activation (% of control) was 99.5% (inactive). `Oc1ccc(Cl)cc1/C=N/c1nc2ccccc2[nH]1`: the activation (% of control) is 143% (active). The same measure for `Cc1nccn1CCCNC(=O)CC1C(=O)NCCN1Cc1ccc(Cl)c(F)c1` (configuration not stated): 100% (inactive); for `COc1ccc(OC(C)C(=O)NCCc2nc3ccccc3[nH]2)cc1` (configuration not stated): 98.1% (inactive).

On to `COc1ccc(OC)c(S(=O)(=O)Nc2ccccc2F)c1`, for which the activation (% of control) is 96.8% (inactive). The same measure for `COc1cc(-c2nnn(CC(=O)NCc3ccccc3)n2)cc(OC)c1OC`: 99.5% (inactive).

Regarding `Cc1nc2ccccc2cc1OCc1ccc(F)cc1`, the activation (% of control) was 44.1% (inactive). On to `N#Cc1ccccc1NC(=O)COc1c(Br)cc(Br)c2cccnc12`, for which the activation (% of control) is 151% (active).

For `Cc1cccc(CSc2nc3c(c(=O)n2C)SCC3)c1`, the activation (% of control) was 78.4% (inactive).

For `COc1ccc2c(Cl)c(C(=O)NCc3ccco3)sc2c1`, the activation (% of control) was 95.9% (inactive). With `COC(=O)c1[nH]c2cccc(C)c2c1NC(=O)CN1CCCc2ccccc21`, the activation (% of control) is 140% (active).

As for `COc1ccccc1-c1nnc(NC(=O)c2ccc3ncsc3c2)o1`, the activation (% of control) was 146% (active).

For `Cc1cccc(N=Nc2c(C)[nH]n(-c3ccccc3)c2=O)c1`, the activation (% of control) was 122% (inactive). In the case of `COC(=O)CC(=O)N1CCN(c2ccc(Cl)c(Cl)c2)CC1` it was 87.7% (inactive). Turning to `CCc1ccc2ncc(C(=O)c3ccccc3)c(N3CCOCC3)c2c1`, the activation (% of control) is 110% (inactive). The same measure for `O=C(O)c1ccccc1-c1ccccc1C(=O)Nc1nccs1`: 101% (inactive); for `O=C(NCc1ccco1)c1cccn2c(=O)c3c4c(sc3nc12)CCCC4`: 154% (active). The same measure for `O=C(/C=C/c1ccccc1)Nc1nnc(SCC(=O)c2ccc3ccccc3c2)s1`: 104% (inactive); for `O=C(CSc1ccccn1)Nc1nc2c(ccc3ccccc32)s1`: 103% (inactive).

Consider `Cc1nc(NC(=O)CN(C)S(=O)(=O)c2ccc(Cl)cc2)sc1C`, for which the activation (% of control) was 106% (inactive). In the case of `Cc1ccc(-n2c(SCC(=O)Nc3ncc(Cl)cc3Cl)nc3ccccc32)cc1` it was 98% (inactive); in that of `COc1ccc(/C=C(\NC(=O)c2ccc(OCC(C)C)cc2)C(=O)OCc2ccco2)cc1`, 111% (inactive); in that of `OC(COc1ccc2ccccc2c1)Cn1cncn1` (configuration not stated), 97.5% (inactive). With `CCOC(=O)c1cnc2c(c(C)nn2CC)c1Cl`, the activation (% of control) is 107% (inactive).

As to `Cc1cccc(N2CCN(c3ccc(NC(=O)/C=C\C(=O)O)cc3)CC2)c1`, the activation (% of control) was 100% (inactive).

`CCCOc1ccccc1C1CC(=O)Nc2cc3c(cc21)OCO3` (configuration not stated): the activation (% of control) is 66.4% (inactive). Consider `OC(COc1ccc2ccccc2c1)CN1CCOCC1` (configuration not stated), for which the activation (% of control) is 159% (active). As for `Cn1cc(CN2CCCC(CO)C2)c(-c2ccc(Oc3ccccc3)cc2)n1` (configuration not stated), the activation (% of control) was 108% (inactive). The same measure for `CC(C(=O)N=Nc1c(O)n(C)c2ccc(Br)cc12)n1cnc2ccccc2c1=O` (configuration not stated): 121% (inactive). The same measure for `Cn1c(=NC(=O)C2CC2)sc2cc(F)cc(F)c21`: 135% (active); for `COc1ccc(NC(=O)C(Br)C(C)C)cc1` (configuration not stated): 101% (inactive); for `Cc1cc(C2=NNC(=Nc3ccc(S(=O)(=O)N4CCOCC4)cc3)SC2)c(C)n1CC1CCCO1` (configuration not stated): 102% (inactive). With `COc1cc2c(cc1OC)CN(C(=O)c1cc(=O)c3ccccc3o1)CC2`, the activation (% of control) was 92.7% (inactive).

For the compound `Cc1ccc(Cl)cc1NC(=S)N(CCN(C)C)Cc1cccs1`, the activation (% of control) is 96.1% (inactive). The same measure for `CCn1cc(C(=O)NCCCN2CCCCCC2)c(=O)c2cc(S(=O)(=O)N3CCc4ccccc4C3)ccc21`: 108% (inactive). Regarding `COc1ccc(Cl)cc1N(CC(=O)N1CCCCC1)S(C)(=O)=O`, the activation (% of control) is 99% (inactive).

On to `COc1cccc(-c2nn(C)c3sc(C(=O)N4CCN(c5ccccc5)CC4)cc23)c1`, for which the activation (% of control) is 103% (inactive).

With `COc1cc(/C=N/Nc2ccc(C)cc2)cc(Br)c1O`, the activation (% of control) was 115% (inactive). The same measure for `CCC(=O)N(Cc1ccccc1)c1ccccn1`: 101% (inactive); for `COc1ccc(/C=N/n2c(C)cc(C)cc2=O)cc1`: 83.5% (inactive). In the case of `CSc1ncccc1C(=O)Nc1nc2ccc(F)cc2s1` it was 90.7% (inactive); in that of `COc1ccc(NC(=O)C(=O)NCC(=O)Nc2cccc(C(F)(F)F)c2)cc1`, 98.3% (inactive); in that of `Cc1sc2nc(CC(N)=O)[nH]c(=O)c2c1-c1ccccc1`, 96.5% (inactive). In the case of `CC(=O)c1c(C)[nH]c(C(=O)NCc2ccc(C)cc2)c1C` it was 92.2% (inactive).

In the case of `CC(C)C(C)(C#N)NC(=O)CSc1nc2scc(-c3ccccc3)c2c(=O)[nH]1` (configuration not stated), the activation (% of control) is 108% (inactive). In the case of `COc1ccccc1C1C2=C(COC2=O)Nc2cc3c(cc21)OCO3` (configuration not stated) it was 144% (active); in that of `CC(=O)Nc1cccc(NC(=O)c2c(-c3ccccc3)noc2C)c1`, 88.8% (inactive); in that of `COc1ccc(COC(=O)N/N=C(\C)CC(=O)Nc2ccc(Cl)cc2)cc1`, 101% (inactive).

For `O=C(C1=C(O)C(=O)N(Cc2ccccc2)C1c1ccco1)c1ccco1` (configuration not stated), the activation (% of control) is 101% (inactive). Regarding `O=C(CSc1ncnc2scc(-c3ccccc3)c12)NCc1ccc2c(c1)OCO2`, the activation (% of control) was 103% (inactive).
